High-throughput results as filed in PubChem BioAssay.
A selection: hits, their analogues and other compounds. The true share with any hit is near 2.1%.
EP2 antag: EP2 receptor (human) inhibition; P43116; C6 glioma cells expressing human EP2, cAMP TR-FRET; cells stimulated with saturating PGE2; inhibition, % at 25 µM; hit rate 0.52% among 260,000;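 active = percent inhibition above 40 after rounding to a whole number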;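 also: rat C6 glioma host cells with rolipram phosphodiesterase inhibitor present; the protocol text gives 20 µM as final concentration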
EP2 mod: modulates human prostaglandin E2 receptor EP2 signaling | induction, % at 25 µM | P43116 | EP2-expressing cells, cAMP HTRF FRET, PGE2 co-stimulation | hit rate 0.83% among 260,000;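 active = compounds whose cAMP rise, as percent of the full-agonist control response, exceeds 60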;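 also: rat C6 glioma line stably carrying human EP2 under a CMV promoter; the protocol text gives 20 µM as final concentration; 100% = response of wells given 1 µM PGE2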
thrombin 1536: blocks human thrombin protease activity | alpha-thrombin, Boc-VPR-AMC fluorogenic substrate cleavage | inhibition, % at 5 µM | hit rate 0.26% among 220,000;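 active = inhibition at or above 40%; inactive = inhibition below 40%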;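 also: 0% = enzyme with no compound and 100% = wells without enzyme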
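Test system: human alpha-thrombin; medium: pH 7.5 Tris-saline with Tween 20; times: reaction at room temperature; signal: AMC fluorescence at 355 nm excitation and 460 nm emission; also added: Boc-VPR-AMC substrate, 15 µM final; dosing: one concentration per compound, 5 µM, with 0.2% DMSO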
FXIa inh: factor XIa (human) inhibition. P03951. purified FXIa, Boc-Glu-Ala-Arg-AMC fluorogenic substrate. inhibition, % at 5 µM. hit rate 0.14% among 220,000. AID 798;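 active = inhibition of at least 40%; inactive = inhibition below 40%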;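 also: fluorescence of freed AMC excited at 355 nm; 0% = enzyme without compound and 100% = no enzyme blank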
Target sequence (P03951 19-387 limits assumed): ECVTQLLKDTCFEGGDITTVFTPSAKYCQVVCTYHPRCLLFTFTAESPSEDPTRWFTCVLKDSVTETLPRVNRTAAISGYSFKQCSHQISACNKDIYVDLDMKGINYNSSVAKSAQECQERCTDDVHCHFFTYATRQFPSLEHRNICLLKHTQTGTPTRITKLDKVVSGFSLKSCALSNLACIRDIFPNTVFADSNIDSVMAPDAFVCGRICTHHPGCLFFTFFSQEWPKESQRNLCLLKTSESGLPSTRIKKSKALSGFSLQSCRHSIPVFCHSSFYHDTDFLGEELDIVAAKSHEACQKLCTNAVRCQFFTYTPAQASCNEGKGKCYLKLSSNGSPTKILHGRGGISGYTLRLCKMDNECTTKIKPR
Target sequence (P03951 388-625 limits assumed): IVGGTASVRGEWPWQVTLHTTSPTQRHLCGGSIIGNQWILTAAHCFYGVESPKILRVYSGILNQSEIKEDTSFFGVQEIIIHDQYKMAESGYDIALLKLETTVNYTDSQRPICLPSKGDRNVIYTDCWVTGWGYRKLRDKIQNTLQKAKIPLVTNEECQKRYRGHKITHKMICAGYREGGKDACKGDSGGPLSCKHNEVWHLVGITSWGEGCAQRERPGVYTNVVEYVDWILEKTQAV
hK5 inh: kallikrein 5 (human) inhibition. hit rate 0.59% among 210,000. inhibition, % at 5 µM. recombinant hK5, fluorogenic AMC substrate cleavage. AID 873;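 active = inhibition of 40% or more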;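 also: 0% = enzyme controls without compound and 100% = no-enzyme blanks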
FXIIa inh: factor XIIa (human) inhibition; inhibition, % at 5 µM; hit rate 0.3% among 220,000; purified FXIIa, Boc-QGR-AMC fluorogenic substrate, 2 h; AID 800; in the data active = inhibition above about 40%;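 also: 0% = enzyme with no compound and 100% = blank without enzyme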
* hit, by the source's call; x = no result shown; ! = not confirmed by another sample.

SMILES | EP2 antag | EP2 mod | thrombin 1536 | FXIa inh | hK5 inh | FXIIa inh
Cc1cc2n(n1)C(c1ccccc1)Nc1ccccc1-2 (stereo unspecified) | 8 | 64*! | -1 | -2 | 3 | 15
O=C(NCc1ccc(C(F)(F)F)cc1)C12CN(Cc3ccccc3)CC1C(c1cccc([N+](=O)[O-])c1)=NO2 (stereo unspecified) | 21 | 21 | 17 | 8 | 42* | 9
Oc1ccc(-c2nccc(-c3ccc(Cl)cc3)n2)cc1 | 8 | -14 | 2 | -5 | -6 | 7
CCc1ccc(S(=O)(=O)ON2C(=O)c3ccccc3C2=O)cc1 | 8 | -62 | 60* | 22 | 1 | 15
O=C(CSc1nnnn1-c1ccccc1F)N1CCCCC1 | 12 | -18 | x | x | x | x
C=CCc1cccc(/C=N/NC(=O)c2ccccc2Br)c1O | 7 | 6 | -1 | -1 | x | 4
CN1CCN(S(=O)(=O)Cc2ccc(Cl)cc2)CC1 | 9 | 9 | 30 | 41* | 70* | 35
N/C(=N\OC(=O)c1ccc(Cl)c([N+](=O)[O-])c1)c1ccccn1 | 6 | -38 | 0 | 3 | 0 | 98*
CN(C)CCC(=O)[C@]1(O)CC[C@@H]2[C@H]3CC=C4C[C@@H](O)CC[C@]4(C)[C@@H]3CC[C@]21C | 65* | -49 | x | x | x | x
Nc1nc(N)c2cc(Sc3ccc4ccccc4c3)ccc2n1 | 53* | -44 | -3 | -1 | 0 | 7
c1ccc(Nc2cccc(Nc3ccccc3)c2)cc1 | 9 | 31 | 14 | 10 | 48* | 17
Cc1cc(=O)oc2cc(NC(=O)CC3(CC(=O)O)CCCC3)ccc12 | 12 | 1 | -4 | 0 | 52* | -1
CN(Cc1ccccc1)c1nc(-c2ccc([N+](=O)[O-])cc2)nc2ccccc12 | 4 | 64* | -7 | -7 | -2 | 4
CCOC(=O)C1=NNC2(CC(=O)N(c3cccc(C)c3)C2=O)C1 (stereo unspecified) | 7 | -10 | -1 | 0 | 1 | 9
CCC(C)(C)n1nnnc1C(c1ccccc1)N1CCC(C(N)=O)CC1 (stereo unspecified) | 1 | -90 | x | x | x | x
COc1ccc(CN(Cc2cccnc2)C2CC(C)(C)NC(C)(C)C2)c(OC)c1 | 7 | -34 | x | x | x | x
C=CCn1c(SCc2ccccc2)nnc1-c1cccnc1 | 8 | 22 | 1 | -12 | -36 | 8
C/C(=N\Nc1nc(N2CCCCC2)nc(N2CCOCC2)n1)c1ccccc1O | 10 | 64* | -6 | -2 | 2 | 5
Nc1sc2c(c1C(=O)NC1CCS(=O)(=O)C1)CCC2 (stereo unspecified) | 12 | 27 | 19 | 7 | 45* | 20
COc1ccc2cc(CN(Cc3cccs3)C(c3nnnn3C3CCCC3)C(C)C)c(=O)[nH]c2c1 (stereo unspecified) | 8 | 69* | x | x | x | x
COc1ccc(C(C)=O)cc1CSc1nc2cc(C(=O)O)ccc2c(=O)n1Cc1ccccc1 | 12 | 64* | -2 | 0 | -9 | 6
Cc1cc2cc(C(c3nnnn3C3CCCC3)N3CCc4ccccc43)c(=O)[nH]c2cc1C (stereo unspecified) | 11 | 5 | x | x | x | x
CCn1c2cc(C)oc2c2cnn(Cc3ccccc3C(F)(F)F)c(=O)c21 | x | 81* | x | x | x | x
CC1=C(C#N)c2nc(N)c(C#N)c(C)c2/C1=C\c1ccc(Cl)cc1 | 33 | -98 | x | x | x | x
COc1cc(NS(=O)(=O)c2ccc(NC(=S)NC(=O)c3sc4cc(F)ccc4c3Cl)cc2)nc(OC)n1 | 95* | -3 | -4 | 5 | -14 | 2
SMILES | EP2 antag | EP2 mod | thrombin 1536 | FXIa inh | hK5 inh | FXIIa inh
CCc1ccc(C2CC(c3ccccc3)n3ncnc3N2)cc1 (stereo unspecified) | 2 | -12 | -4 | -15 | 45* | -9
CC(=O)O/N=C1\C(=O)N(Cc2ccc(C)cc2)c2ccccc21 | 2 | 63* | 12 | 0 | -6 | 10
Cc1cc(NC(=O)c2ccc([N+](=O)[O-])o2)ccc1NC(=O)c1ccco1 | 64* | -93 | 18 | 6 | 3 | 9
CCC(=O)N1CCN(c2ccc(NC(=O)c3ccc(OC(C)C)cc3)cc2)CC1 | 11 | -16 | x | x | x | x
CC(C)OC(=O)CC(=O)CSc1nc2c(c(-c3ccccc3)c1C#N)CCC2 | 10 | 16 | x | x | x | x
COCCn1nnnc1C(c1cc2cc(C)ccc2[nH]c1=O)N1CCN(c2ccc(OC)cc2)CC1 (stereo unspecified) | 11 | 2 | x | x | x | x
CC1Cc2cc(C(O)CN3CCCCCC3)ccc2N1S(C)(=O)=O (stereo unspecified) | 8 | -20 | x | x | x | x
COC(=O)c1ccc(NC(=O)CC2C(=O)N(C)C(=S)N2Cc2ccc(S(N)(=O)=O)cc2)cc1 (stereo unspecified) | 2 | -17 | 18 | 31 | 54* | 22
O=C(O)c1cc([N+](=O)[O-])ccc1NCc1ccccc1Cl | 6 | -37 | 41* | 17 | x | 20
COc1ccc(-c2cc(C(F)(F)F)nc(SCC(=O)NC(C)c3ccccc3)n2)cc1OC (stereo unspecified) | 5 | -73 | x | x | x | x
COc1ccccc1CC(C)NC(=O)Cn1c(=O)oc2ccc(C)cc21 (stereo unspecified) | 9 | -22 | x | x | x | x
CCOc1cccc(/C(O)=C2/C(=O)C(=O)N(Cc3ccncc3)C2c2cccnc2)c1 (stereo unspecified) | 13 | -25 | x | x | x | x
CCC(C)(C)NC(=O)c1ccc2c(c1)N(CC(=O)N1C(C)CCCC1C)C(=O)C(C)(C)O2 (stereo unspecified) | 13 | 5 | x | x | x | x
CCOC(=O)CSc1nnc2c3ccccc3nc(C(C)(C)C)n12 | 8 | 57 | x | x | x | x
O=C(C1CCN(S(=O)(=O)c2ccc(Cl)cc2)CC1)N1CCCCCC1 | 6 | -24 | x | x | x | x
CCOc1c(Br)cc(C(N)=O)cc1OCc1ccccc1 | 14 | 62* | -2 | 1 | -14 | 8
COc1ccc(C(C)(C)C)cc1NC(=O)c1cnn2c1NC(c1ccc(C)cc1)CC2C(F)F (stereo unspecified) | 7 | 13 | x | x | x | x
COc1ccc(OC2OC(CO)C(O)C(O)C2NC(C)=O)cc1 (stereo unspecified) | 11 | -15 | x | x | x | x
CCCn1c(Nc2cccc(C)c2)nc2c1c(=O)n(C)c(=O)n2C | 11 | 24 | x | x | x | x
C=CCn1c(O)c(N=NC(=S)Nc2ccccc2F)c2cc(S(=O)(=O)N3CCOCC3)ccc21 | 4 | -20 | -2 | 35 | 20 | 55*
O=C(O)c1c(-c2c3ccc(=O)cc-3oc3cc(O)ccc23)cc2ccccc2c1-c1ccccc1 | 42* | 36 | x | x | x | x
Cc1ccc(CN2CCSc3ccc(C(=O)NCc4ccccn4)cc32)cc1 | 9 | 61* | 1 | -5 | -1 | 1
CCN(CC)c1nc2cc(C)ccc2cc1/C=C(\C#N)C(N)=O | 6 | 63* | -10 | -5 | -5 | -1
O=C1c2[nH]nc(-c3ccccc3O)c2C(c2ccccc2F)N1Cc1ccco1 (stereo unspecified) | 8 | 10 | 23 | 15 | 41* | 22
O=C1C2=C(Nc3cc([N+](=O)[O-])ccc3N2)O[C@@H]1c1c[nH]c2ccc(COc3ccccc3)cc12 | 60* | 9 | x | x | x | x
Oc1ccc(-c2nc3ccccc3s2)cc1 | 8 | -43 | 42* | -7 | -8 | -1
O=c1[nH]c(-[n+]2ccccc2)c(/C=N/NC([S-])=Nc2ccccc2)s1 | 4 | 1 | -5 | -12 | 44* | 3
CC(C)C1=CC2=CCC3[C@](C)(CCC[C@]3(C)C(=O)O)C2CC1 (stereo partly specified) | 10 | 25 | x | x | x | x
